Assay results taken from ChEMBL document CHEMBL4699443, “Position of lipidation influences anticancer activity of Smac analogs” (Bioorg Med Chem Lett, 2019).
Each block holds one compound with its values, some of them ahead of it. Active and inactive are the calls of the source. No cut-off for these calls is given here. Non-standard residues stand in square brackets, D forms with d. Residues, ends and D or L forms follow the SMILES beside them. *: point of attachment. Phe(3,5-F2) = N[C@@H](Cc1cc(F)cc(F)c1)C(=O)O; X1 = CCCCCCCCCCCCCCCCCCSCCN*; X3 = CCCCCCCCCCCCCCCCCC*; Ac4c = NC1(C(=O)O)CCC1

Columns and labels:
KOPN-8 [1] = test: Induction of apoptosis in human KOPN8 cells assessed as early apoptotic cells at 10 uM after 72 hrs by AnnexinV/PI-staining based flow cytometry; format: functional
Outline: (§1)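 KOPN-8 cells treated with 1 or 10 μM compound, alone or as an equimolar two-compound mixture. Cultured for a time course, then stained with annexin V and propidium iodide. Read by flow cytometry; populations gated by annexin V/PI staining, including annexin V+/PI+ double positives.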

NALM-6 = test: Antiproliferative activity against human NALM6 cells assessed as growth inhibition after 48 hrs by PrestoBlue dye based fluorescence assay; format: functional, cell-based; settings: NALM-6, 48 h
KOPN-8 [2] = test: Induction of apoptosis in human KOPN8 cells assessed as increase in caspase 3/7 activity at 0.1 to 50 uM after 24 hrs by Caspase-glo reagent based microplate reader analysis relative to control; format: functional; settings: dose microM 0.1-50
Outline: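 MDA-MB-231 or KOPN-8 cells treated at concentrations across 0–50 μM in dose response. Enzymatic activity of caspase-3/7 and caspase-9 measured and expressed as fold increase.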

KOPN-8 [3] = test: Induction of apoptosis in human KOPN8 cells assessed as early apoptotic cells at 10 uM after 48 hrs by AnnexinV/PI-staining based flow cytometry; format: functional; outline: as §1
KOPN-8 [4] = test: Antiproliferative activity against human KOPN-8 cells assessed as growth inhibition after 48 hrs by PrestoBlue dye based fluorescence assay; format: functional, cell-based; settings: KOPN-8, 48 h
KOPN-8 [5] = test: Induction of apoptosis in human KOPN8 cells assessed as increase in caspase 9 activity at 0.1 to 50 uM after 24 hrs by Caspase-glo reagent based microplate reader analysis relative to control; format: functional; settings: dose microM 0.1-50, time […]
Jurkat = test: Antiproliferative activity against human Jurkat cells assessed as growth inhibition after 48 hrs by PrestoBlue dye based fluorescence assay; format: functional, cell-based
KOPN-8 [6] = test: Induction of apoptosis in human KOPN8 cells assessed as necrotic cells at 10 uM after 72 hrs by AnnexinV/PI-staining based flow cytometry; format: functional; outline: as §1
[7] = Antiproliferative activity against human CEMTL cells assessed as growth inhibition after 48 hrs by PrestoBlue dye based fluorescence assay; format: functional, cell-based; settings: CEM-TL
KOPN-8 [8] = test: Induction of apoptosis in human KOPN8 cells assessed as necrotic cells at 10 uM after 168 hrs by AnnexinV/PI-staining based flow cytometry; format: functional; outline: as §1
KOPN-8 [9] = test: Induction of apoptosis in human KOPN8 cells assessed as necrotic cells at 10 uM after 24 hrs by AnnexinV/PI-staining based flow cytometry; format: functional; outline: as §1
TF-1 = test: Antiproliferative activity against human TF1 cells assessed as growth inhibition after 48 hrs by PrestoBlue dye based fluorescence assay; format: functional, cell-based; settings: TF-1, 48 h
KOPN-8 [10] = test: Induction of apoptosis in human KOPN8 cells assessed as viable cells at 10 uM after 168 hrs by AnnexinV/PI-staining based flow cytometry; format: functional; settings: read-out: Activity; outline: as §1
KOPN-8 [11] = test: Induction of apoptosis in human KOPN8 cells assessed as viable cells at 10 uM after 48 hrs by AnnexinV/PI-staining based flow cytometry; format: functional; settings: read-out: Activity; outline: as §1
KOPN-8 [12] = test: Induction of apoptosis in human KOPN8 cells assessed as late apoptotic cells at 10 uM after 168 hrs by AnnexinV/PI-staining based flow cytometry; format: functional; outline: as §1
KOPN-8 [13] = test: Induction of apoptosis in human KOPN8 cells assessed as necrotic cells at 10 uM after 48 hrs by AnnexinV/PI-staining based flow cytometry; format: functional; outline: as §1
MOLT-4 = test: Antiproliferative activity against human MOLT-4 cells assessed as growth inhibition after 48 hrs by PrestoBlue dye based fluorescence assay; format: functional, cell-based; settings: MOLT-4, 48 h
MV4-11 = test: Antiproliferative activity against human MV4-11 cells assessed as growth inhibition after 48 hrs by PrestoBlue dye based fluorescence assay; format: functional, cell-based; settings: MV4-11, 48 h
KOPN-8 [14] = test: Induction of apoptosis in human KOPN8 cells assessed as early apoptotic cells at 10 uM after 24 hrs by AnnexinV/PI-staining based flow cytometry; format: functional; outline: as §1
KOPN-8 [15] = test: Induction of apoptosis in human KOPN8 cells assessed as viable cells at 10 uM after 24 hrs by AnnexinV/PI-staining based flow cytometry; format: functional; settings: read-out: Activity; outline: as §1
THP-1 = test: Antiproliferative activity against human THP1 cells assessed as growth inhibition after 48 hrs by PrestoBlue dye based fluorescence assay; format: functional, cell-based; settings: THP-1, 48 h
KOPN-8 [16] = test: Induction of apoptosis in human KOPN8 cells assessed as late apoptotic cells at 10 uM after 24 hrs by AnnexinV/PI-staining based flow cytometry; format: functional; outline: as §1
KOPN-8 [17] = test: Induction of apoptosis in human KOPN8 cells assessed as late apoptotic cells at 10 uM after 48 hrs by AnnexinV/PI-staining based flow cytometry; format: functional; outline: as §1
KOPN-8 [18] = test: Induction of apoptosis in human KOPN8 cells assessed as late apoptotic cells at 10 uM after 72 hrs by AnnexinV/PI-staining based flow cytometry; format: functional; outline: as §1
KOPN-8 [19] = test: Induction of apoptosis in human KOPN8 cells assessed as early apoptotic cells at 10 uM after 168 hrs by AnnexinV/PI-staining based flow cytometry; format: functional; outline: as §1
KOPN-8 [20] = test: Induction of apoptosis in human KOPN8 cells assessed as viable cells at 10 uM after 72 hrs by AnnexinV/PI-staining based flow cytometry; format: functional; settings: read-out: Activity; outline: as §1
[21] = Tmax in C57BL/6 mouse at 10 mg/kg, sc by LC-MS analysis; format: ADME, organism-based; settings: in vivo
Outline: (§2)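 Mice individually weighed, then given a single SC dose of 10 mg/kg. Blood taken by retro-orbital bleeding at set time points. Plasma levels measured by triple-quadrupole LC/MS; plasma half-life derived from these levels.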

[22] = Drug level in C57BL/6 mouse plasma at 10 mg/kg, sc after 30 mins by LC-MS analysis; format: ADME, organism-based; settings: in vivo, 0.5 h; outline: as §2
[23] = Cmax in C57BL/6 mouse at 10 mg/kg, sc by LC-MS analysis; format: ADME, organism-based; set-up: route subcutaneous, dose 10 mg/kg; settings: in vivo; outline: as §2

EC50 (Jurkat): 21.7 µM
EC50 (MOLT-4): 6.5 µM
EC50 (MV4-11): 9.2 µM
EC50 (THP-1): 9.5 µM
SMILES: CCCCCCCCCCCCCCCCCCSCCNC(=O)[C@@H]1CCCN1C(=O)[C@H](CCCNC(=N)N)NC(=O)C1(NC(=O)[C@@H]2CCCN2C(=O)[C@H](Cc2cc(F)cc(F)c2)NC(=O)[C@@H](N)CSCCCCCCCCCCCCCCCCCC)CCC1 (H-C(X3)[Phe(3,5-F2)]P[Ac4c]RP-X1)
Activity (KOPN-8 [1]): 0.58%
EC50 (NALM-6): 5.6 µM
fold change (FC) (KOPN-8 [2]): 3.6
Activity (KOPN-8 [3]): 1.19%
EC50 (KOPN-8 [4]): 1 µM
Activity (KOPN-8 [5]): inactive
Activity (KOPN-8 [6]): 1.23%
EC50 [7]: 5.9 µM
Activity (KOPN-8 [8]): 1.59%
Activity (KOPN-8 [9]): 2.04%
EC50 (TF-1): 4.2 µM
viability at 10 µM (KOPN-8 [10]): 68.2%
viability at 10 µM (KOPN-8 [11]): 87.1%
Activity (KOPN-8 [12]): 26.4%
Activity (KOPN-8 [13]): 2.15%
Activity (KOPN-8 [14]): 1.09%
viability at 10 µM (KOPN-8 [15]): 87.7%
Activity (KOPN-8 [16]): 9.22%
Activity (KOPN-8 [17]): 9.59%
Activity (KOPN-8 [18]): 6.63%
Activity (KOPN-8 [19]): 3.81%
viability at 10 µM (KOPN-8 [20]): 91.6%

Tmax [21]: 15.5 h
Cp [22]: 1985.4 nM
Cmax [23]: 3970.8 nM
SMILES: CCCCCCCCCCCCCCCc1cccc(O[C@H]2C[C@@H](C(=O)NC(c3ccccc3)c3ccccc3)N(C(=O)[C@@H](NC(=O)[C@H](C)NC)C(C)(C)C)C2)c1
